# In ChEMBL document CHEMBL4765234 (J Med Chem, 2016):
# Active and inactive are the calls of the source. The calls are words filed in the database; no cut-off is given here.
# How the values were obtained:
# Rattus norvegicus [1] = assay: Hypoglycemic activity in Zucker fatty diabetes mellitus rat model assessed as reduction in blood glucose level at 3 mg/kg, po administered for 21 days and measured at 10 to 60 mins post glucose challenge on day 1 by OGTT; format: functional, organism-based; settings: time 21.0 day
# Rattus norvegicus [2] = assay: Hypoglycemic activity in Zucker fatty diabetes mellitus rat model assessed as increase in insulin levels in plasma at 3 mg/kg, po administered for 21 days and measured at 10 to 60 mins post glucose challenge on day 1 by OGTT; format: functional, organism-based; settings: time 21.0 day
# [3] = molecular target: Free fatty acid receptor 1 (Rattus norvegicus) (UniProt Q8K3T4); assay: Agonist activity at GPR40 in Sprague-Dawley rat pancreatic islets assessed as induction of glucose-mediated insulin secretion measured after 90 mins in EBSS buffer by ELISA; format: tissue-based; settings: Pancreatic islet, filed as agonist
# How it was run: (§1)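 Glucose-dependent insulin secretion in mouse MIN6 cells or rat islet cells, scored as secretion above the glucose-alone level.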
# [4] = molecular target: Free fatty acid receptor 1 (Mus musculus, UniProt Q76JU9); assay: Agonist activity at Prolink-tagged mouse GPR40 fused with EA-tagged beta-arrestin expressed in human U2OS cells assessed as induction of beta-arrestin recruitment measured after 90 mins by beta-galactosidase based PathHunter assay; format: cell-based
# How it was run: (§2)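 PathHunter β-gal complementation. Cells were incubated overnight at 5000/well in medium with 1% heat-inactivated FBS. Compound was added as a 20-point 2-fold series from a top final of 100 μM (1% DMSO) for 90 min at 37 °C, followed by detection reagents and chemiluminescence read after 1 h at rt.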
# [5] = molecular target: Free fatty acid receptor 1 (Mus musculus) (UniProt Q76JU9); assay: Agonist activity at Prolink-tagged mouse GPR40 fused with EA-tagged beta-arrestin expressed in human U2OS cells assessed as induction of beta-arrestin recruitment measured after 90 mins by beta-galactosidase based PathHunter assay relative to control; format: cell-based; settings: filed as agonist; how it was run: as §2
# [6] = molecular target: Free fatty acid receptor 1 (Rattus norvegicus, UniProt Q8K3T4); assay: Agonist activity at Prolink-tagged rat GPR40 fused with EA-tagged beta-arrestin expressed in human U2OS cells assessed as induction of beta-arrestin recruitment measured after 90 mins by beta-galactosidase based PathHunter assay; format: cell-based; how it was run: as §2
# [7] = molecular target: Free fatty acid receptor 1 (Rattus norvegicus) (UniProt Q8K3T4); assay: Agonist activity at Prolink-tagged rat GPR40 fused with EA-tagged beta-arrestin expressed in human U2OS cells assessed as induction of beta-arrestin recruitment measured after 90 mins by beta-galactosidase based PathHunter assay relative to control; format: cell-based; settings: filed as agonist; how it was run: as §2
# [8] = molecular target: Free fatty acid receptor 1 (Mus musculus) (UniProt Q76JU9); assay: Agonist activity at GPR40 in mouse MIN6 cells assessed as induction of glucose-mediated insulin secretion incubated for 2 hrs by ELISA; format: cell-based; settings: filed as agonist; how it was run: as §1
# Mus musculus = assay: Hypoglycemic activity in Balb/c mouse assessed as effective dose causing reduction in blood glucose level administered orally 60 mins prior to glucose challenge measured for 60 mins by IPGTT; format: functional; settings: po, 1 h
# [9] = Protein binding in plasma (unknown origin) by equilibrium dialysis method; format: ADME, cell-free; settings: human, read-out: PPB
# How it was run: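 Plasma protein binding measured by equilibrium dialysis.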
# [10] = molecular target: T1, Peroxisome proliferator-activated receptor alpha (Homo sapiens) (UniProt Q07869); assay: Displacement of [3H]-[…] from PPARalpha (unknown origin) expressed in baculovirus infected Sf9 insect cells upto 30 uM measured after 10 hrs by microbeta scintillation counting analysis; settings: dose microM <=30, time 10.0 hrs
# T1 sequence (whole entry): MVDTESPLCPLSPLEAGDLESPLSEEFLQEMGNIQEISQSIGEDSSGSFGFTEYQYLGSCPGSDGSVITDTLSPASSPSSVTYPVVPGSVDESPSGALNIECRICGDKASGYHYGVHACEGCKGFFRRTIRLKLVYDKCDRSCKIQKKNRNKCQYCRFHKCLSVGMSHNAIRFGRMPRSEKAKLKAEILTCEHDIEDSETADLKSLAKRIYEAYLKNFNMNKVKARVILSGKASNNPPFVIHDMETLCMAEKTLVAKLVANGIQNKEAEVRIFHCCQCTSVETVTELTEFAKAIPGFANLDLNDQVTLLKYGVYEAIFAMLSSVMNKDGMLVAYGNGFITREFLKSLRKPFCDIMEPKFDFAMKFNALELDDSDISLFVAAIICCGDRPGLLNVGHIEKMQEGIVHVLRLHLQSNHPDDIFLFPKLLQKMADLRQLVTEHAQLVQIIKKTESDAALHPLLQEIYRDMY
# How it was run: (§3)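 Scintillation proximity assay. Sf9 lysates with baculovirus-expressed PPARα (0.3 μg), PPARδ (0.5 μg) or PPARγ (1.25 μg), each with RXRα, were bound via biotinylated DR2 oligo (0.126 nM) to streptavidin yttrium silicate beads. Buffer was HEPES pH 7.8 with KCl, MgCl2, DTT, CHAPS, 14% glycerol and salmon sperm DNA. A 3H reference agonist ligand was used, with 11 compound concentrations, for 10 h. Nonspecific binding was defined with 10000 nM unlabeled reference. Ki was derived from IC50.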
# [11] = molecular target: T2, Peroxisome proliferator-activated receptor delta (Homo sapiens) (UniProt Q03181); assay: Displacement of [3H]-[…] from PPARdelta (unknown origin) expressed in baculovirus infected Sf9 insect cells upto 30 uM measured after 10 hrs by microbeta scintillation counting analysis; settings: dose microM <=30, time 10.0 hrs; how it was run: as §3
# T2 sequence (whole entry): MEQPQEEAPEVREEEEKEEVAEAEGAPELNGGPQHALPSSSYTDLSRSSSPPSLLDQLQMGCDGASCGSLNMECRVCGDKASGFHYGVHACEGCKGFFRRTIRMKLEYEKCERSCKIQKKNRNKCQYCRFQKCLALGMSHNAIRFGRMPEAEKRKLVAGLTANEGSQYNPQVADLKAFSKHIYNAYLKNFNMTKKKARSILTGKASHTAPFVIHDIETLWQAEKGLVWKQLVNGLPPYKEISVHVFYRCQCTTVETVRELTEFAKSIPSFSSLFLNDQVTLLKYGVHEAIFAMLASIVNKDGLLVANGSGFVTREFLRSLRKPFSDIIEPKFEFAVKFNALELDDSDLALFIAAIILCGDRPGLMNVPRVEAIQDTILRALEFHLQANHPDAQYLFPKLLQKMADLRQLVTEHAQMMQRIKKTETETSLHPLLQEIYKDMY
# [12] = molecular target: T3, Peroxisome proliferator-activated receptor gamma (Homo sapiens) (UniProt P37231); assay: Displacement of [3H]-[…] from PPARgamma (unknown origin) expressed in baculovirus infected Sf9 insect cells upto 30 uM measured after 10 hrs by microbeta scintillation counting analysis; settings: dose microM <=30, time 10.0 hrs; how it was run: as §3
# T3 sequence (whole entry): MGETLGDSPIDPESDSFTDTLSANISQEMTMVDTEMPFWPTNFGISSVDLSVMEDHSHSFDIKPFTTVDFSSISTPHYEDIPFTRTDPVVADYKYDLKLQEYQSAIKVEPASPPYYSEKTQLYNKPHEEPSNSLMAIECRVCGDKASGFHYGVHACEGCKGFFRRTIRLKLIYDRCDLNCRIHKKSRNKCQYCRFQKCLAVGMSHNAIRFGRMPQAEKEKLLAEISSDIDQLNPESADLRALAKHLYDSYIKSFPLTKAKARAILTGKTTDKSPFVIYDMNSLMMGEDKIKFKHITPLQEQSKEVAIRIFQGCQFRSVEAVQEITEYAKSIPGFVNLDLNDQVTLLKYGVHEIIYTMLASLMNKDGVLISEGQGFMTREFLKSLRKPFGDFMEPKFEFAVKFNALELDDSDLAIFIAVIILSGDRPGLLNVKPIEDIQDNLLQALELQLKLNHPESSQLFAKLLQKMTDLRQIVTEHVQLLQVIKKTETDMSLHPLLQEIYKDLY
# [13] = Drug distribution in C57BL/6 mouse spleen at 3 microg/kg, iv administered as single dose observed at 20 to 40 mins by LC-MS/MS analysis; format: ADME, organism-based; settings: in vivo, 0.003 mg/kg, time 20-40 min, dose 3 µg/kg
# How it was run: (§4)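 Tracer microdose study in fed male C57BL/6 mice: single 3 μg/kg IV dose in 25% HP-BCD. Mice were killed by cervical dislocation, and spleen, ascending colon, skeletal muscle and plasma were sampled at 20 and 40 min.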
# [14] = Drug distribution in C57BL/6 mouse colon at 3 microg/kg, iv administered as single dose observed at 20 to 40 mins by LC-MS/MS analysis; format: ADME, organism-based; settings: in vivo, 0.003 mg/kg, time 20-40 min, dose 3 µg/kg; how it was run: as §4
# [15] = Protein binding in C57BL/6 mouse plasma at 3 microg/kg, iv by LC-MS/MS analysis; format: ADME, organism-based; settings: in vivo, 0.003 mg/kg, dose 3 µg/kg
# [16] = AUC in hyperglycemic Balb/c mouse plasma at 1 mg/kg measured upto 60 mins; format: ADME, organism-based; parameters: dose 1 mg/kg, time <=60
# [17] = molecular target: T4, Free fatty acid receptor 1 (Homo sapiens, UniProt O14842); assay: Displacement of [3H]-TAK-875 from human recombinant full-length GPR40 expressed in human HEK293 cell membrane incubated for 2 hrs by solid scintillation counting method; format: cell membranes
# [18] = molecular target: T4, Free fatty acid receptor 1; assay: Agonist activity at human recombinant full length GPR40 overexpressed in human HEK293 cells assessed as increase in intracellular calcium level measured over 3 mins by calcium 4 dye based FLIPR assay; format: functional, cell-based
# How it was run: (§5)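 HEK293 cells overexpressing hGPR40 (25K/well) were cultured overnight in DMEM/F12 with 0.2% FBS and geneticin. Compound was tested at 40 μM–0.1 nM final (20-point, 1% DMSO), and FLIPR fluorescence was read over 3 min.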
# [19] = molecular target: T4, Free fatty acid receptor 1; assay: Agonist activity at human recombinant full length GPR40 overexpressed in human HEK293 cells assessed as increase in intracellular calcium level measured over 3 mins by calcium 4 dye based FLIPR assay relative to 100 uM linoleic acid; format: functional, cell-based; settings: filed as agonist; how it was run: as §5
# [20] = molecular target: T4, Free fatty acid receptor 1; assay: Agonist activity at human recombinant full-length Prolink-tagged GPR40 fused with EA-tagged beta-arrestin expressed in human HEK293 cells assessed as induction of beta-arrestin recruitment measured after 90 mins by beta-galactosidase based PathHunter assay; format: cell-based; how it was run: as §2
# [21] = molecular target: T4, Free fatty acid receptor 1; assay: Agonist activity at human recombinant full-length Prolink-tagged GPR40 fused with EA-tagged beta-arrestin expressed in human HEK293 cells assessed as induction of beta-arrestin recruitment measured after 90 mins by beta-galactosidase based PathHunter assay relative to control; format: cell-based; settings: filed as agonist; how it was run: as §2
# [22] = molecular target: T4, Free fatty acid receptor 1; assay: Agonist activity at human recombinant full length GPR40 overexpressed in human HEK293 cells assessed as increase in inositol phosphate accumulation in presence of terbium cryptate-labeled anti IP1/d2-labelled IP1 measured after 120 mins by HTRF assay; format: functional, cell-based
# How it was run: (§6)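 HEK293 hGPR40 cells (20K/well) were cultured overnight, washed, and held in IP1 stimulation buffer. IP-1 was measured by competitive HTRF immunoassay with terbium cryptate anti-IP1 mAb and d2-labelled IP1.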
# [23] = molecular target: T4, Free fatty acid receptor 1; assay: Agonist activity at human recombinant full length GPR40 overexpressed in human HEK293 cells assessed as increase in inositol phosphate accumulation in presence of terbium cryptate-labeled anti IP1/d2-labelled IP1 measured after 120 mins by HTRF assay relative to AMG837; format: functional, cell-based; settings: filed as agonist; how it was run: as §6
# [24] = molecular target: Voltage-gated inwardly rectifying potassium channel KCNH2 (Homo sapiens, UniProt Q12809); assay: Inhibition of human ERG
# [25] = AUC in hyperglycemic Balb/c mouse plasma at 29.4 mg/kg measured upto 60 mins; format: ADME, organism-based; parameters: dose 29.4 mg/kg, time <=60
# Sequence of Free fatty acid receptor 1 (Rattus norvegicus) (Q8K3T4 whole entry, the tested form may be a part): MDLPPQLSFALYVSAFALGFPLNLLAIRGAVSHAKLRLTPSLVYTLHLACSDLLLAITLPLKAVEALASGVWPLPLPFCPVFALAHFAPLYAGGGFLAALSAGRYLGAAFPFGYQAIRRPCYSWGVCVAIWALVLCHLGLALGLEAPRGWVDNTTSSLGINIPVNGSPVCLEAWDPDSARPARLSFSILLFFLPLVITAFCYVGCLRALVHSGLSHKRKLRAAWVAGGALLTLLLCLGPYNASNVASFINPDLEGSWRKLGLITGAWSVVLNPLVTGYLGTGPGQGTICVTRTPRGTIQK
# Sequence of Free fatty acid receptor 1 (Rattus norvegicus, UniProt Q8K3T4) (Q8K3T4 whole entry, the tested form may be a part): as above
# T4 sequence (O14842 whole entry): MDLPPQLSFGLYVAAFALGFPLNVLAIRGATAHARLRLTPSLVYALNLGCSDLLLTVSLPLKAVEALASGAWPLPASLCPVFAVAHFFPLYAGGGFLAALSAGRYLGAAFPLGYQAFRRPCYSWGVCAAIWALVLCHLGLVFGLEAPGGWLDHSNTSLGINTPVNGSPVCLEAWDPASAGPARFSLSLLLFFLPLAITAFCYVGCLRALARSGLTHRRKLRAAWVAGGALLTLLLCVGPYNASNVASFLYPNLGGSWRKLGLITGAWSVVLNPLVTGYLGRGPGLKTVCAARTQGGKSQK
# Sequence of Free fatty acid receptor 1 (Mus musculus, UniProt Q76JU9) (Q76JU9 whole entry, the tested form may be a part): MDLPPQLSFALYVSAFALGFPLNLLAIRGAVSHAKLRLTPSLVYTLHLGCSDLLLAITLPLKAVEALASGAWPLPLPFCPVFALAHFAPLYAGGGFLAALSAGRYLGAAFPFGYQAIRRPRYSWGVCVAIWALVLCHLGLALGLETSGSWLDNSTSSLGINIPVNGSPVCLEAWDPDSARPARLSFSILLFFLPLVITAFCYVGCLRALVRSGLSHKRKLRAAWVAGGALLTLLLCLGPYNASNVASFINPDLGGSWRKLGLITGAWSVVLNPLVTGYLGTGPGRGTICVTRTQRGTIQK
# Sequence of Free fatty acid receptor 1 (Mus musculus) (Q76JU9 whole entry, the tested form may be a part): as above
# Sequence of Voltage-gated inwardly rectifying potassium channel KCNH2 (Q12809 whole entry): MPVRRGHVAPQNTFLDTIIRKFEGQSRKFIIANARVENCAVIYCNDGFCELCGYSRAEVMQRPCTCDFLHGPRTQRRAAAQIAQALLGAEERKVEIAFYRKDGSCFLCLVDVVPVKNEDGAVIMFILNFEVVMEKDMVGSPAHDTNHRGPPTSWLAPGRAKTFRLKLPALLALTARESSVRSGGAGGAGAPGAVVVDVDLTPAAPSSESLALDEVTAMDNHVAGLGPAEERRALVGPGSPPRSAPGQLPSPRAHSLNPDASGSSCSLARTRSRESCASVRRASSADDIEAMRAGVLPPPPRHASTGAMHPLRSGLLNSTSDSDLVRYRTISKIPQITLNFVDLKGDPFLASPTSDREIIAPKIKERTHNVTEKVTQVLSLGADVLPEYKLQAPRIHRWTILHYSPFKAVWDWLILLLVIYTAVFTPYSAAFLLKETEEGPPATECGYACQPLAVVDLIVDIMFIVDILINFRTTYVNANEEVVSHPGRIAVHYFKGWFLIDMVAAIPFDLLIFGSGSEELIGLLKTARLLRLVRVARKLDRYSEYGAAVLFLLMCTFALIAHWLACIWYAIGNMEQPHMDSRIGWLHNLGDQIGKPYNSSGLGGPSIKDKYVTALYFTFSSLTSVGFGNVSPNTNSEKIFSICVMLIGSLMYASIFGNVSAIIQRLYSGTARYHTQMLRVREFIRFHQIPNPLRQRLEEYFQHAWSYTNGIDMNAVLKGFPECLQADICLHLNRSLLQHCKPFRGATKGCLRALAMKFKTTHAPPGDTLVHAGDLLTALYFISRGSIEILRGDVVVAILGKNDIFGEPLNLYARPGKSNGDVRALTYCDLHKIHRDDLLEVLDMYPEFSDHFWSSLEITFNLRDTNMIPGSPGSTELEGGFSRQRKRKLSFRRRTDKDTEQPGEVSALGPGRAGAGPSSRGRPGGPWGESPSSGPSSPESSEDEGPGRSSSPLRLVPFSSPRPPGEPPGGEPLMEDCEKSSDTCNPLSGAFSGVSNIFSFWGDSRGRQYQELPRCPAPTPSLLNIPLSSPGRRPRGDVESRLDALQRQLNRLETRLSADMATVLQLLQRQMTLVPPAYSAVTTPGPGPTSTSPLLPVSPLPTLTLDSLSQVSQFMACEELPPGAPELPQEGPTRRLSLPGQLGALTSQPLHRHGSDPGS
SMILES,EC50 [4],Emax [5],EC50 [6],Emax [7],ED90 (Mus musculus),fraction unbound [9],Activity [10],Activity [11],Activity [12],Ki [17],EC50 [18],Emax [19],EC50 [20],Emax [21],EC50 [22],Emax [23],further results
CN(CCOc1ccc(CC2SC(=O)NC2=O)cc1)c1ccccn1 (centres undefined),,,,,,,,,,,,,,,,,Activity (Rattus norvegicus [1]): inactive; Activity (Rattus norvegicus [2]): inactive
CC#C[C@@H](CC(=O)O)c1ccc(OCc2cccc(-c3ccc(C(F)(F)F)cc3)c2)cc1,1.5 nM,137%,3.2 nM,148%,1 mg/kg,< 0.01,inactive,inactive,inactive,,,,,,,,Activity [3]: Active; Activity [8]: Active; Drug uptake [13]: Not Active; Drug uptake [14]: Not Active; PPB [15]: Active; AUC at 1 h [16]: 33900 ng·h/mL
CC#C[C@@H](CC(=O)O)c1ccc(OCc2ccc(CN3CCC4(C=Cc5ccccc54)CC3)c(OC)c2)cc1,1.4 nM,128%,3 nM,119%,,< 0.01,inactive,inactive,inactive,2.5 nM,17 nM,61%,10 nM,140%,7.4 nM,345%,Ki [24]: 6300 nM
Cc1cc(OCCCS(C)(=O)=O)cc(C)c1-c1cccc(COc2ccc3c(c2)OC[C@H]3CC(=O)O)c1,,,,,29.4 mg/kg,< 0.01,inactive,inactive,inactive,,,,,,,,AUC at 1 h [25]: 7370 ng·h/mL
CC#C[C@@H](CC(=O)O)c1ccc(OCc2cc(C)c(CN3CCC4(C=Cc5ccccc54)CC3)s2)cc1,0.69 nM,122%,1.1 nM,121%,,< 0.01,inactive,inactive,inactive,3.5 nM,2.9 nM,65%,3.9 nM,127%,0.98 nM,132%,
